This passage reports inhibition results from ChEMBL document CHEMBL4665721, “Mdm2 inhibitors as a platform for the design of P-glycoprotein inhibitors” (Bioorg Med Chem Lett, 2020).

Activity calls are given as the source filed them. No cut-off for these calls is given here.

Experiment [1] is filed under the species Homo sapiens. Description: Inhibition of P-gp-mediated Rhodamine-123 efflux in human p53 -/- HCT-116 assessed as Rhodamine-123 accumulation measured after 40 mins by spectrofluorimetry. In a few lines:
(§1)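 Cells in DMEM, 96-well plates, grown to 30% confluency, then co-treated with compounds and Rhodamine 123 (1 μM in solution). Even cell distribution checked by imaging. After 40 min, cells were washed and Rhodamine 123 fluorescence read on a plate reader (ex 488 nm, em 515-575 nm). Signal with 0.5 μM tariquidar in each line set to 100%. Triplicate; mean ± SEM.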

For experiment [2], the species on record is Homo sapiens. Description: Inhibition of P-gp-mediated Rhodamine-123 efflux in human MCF7 cells assessed as Rhodamine-123 accumulation measured after 40 mins by spectrofluorimetry. It is filed as cell-based. In a few lines: as §1
For experiment [3], the species on record is Homo sapiens. Description: Inhibition of P-gp-mediated Rhodamine-123 efflux in human p53 -/- H1299 cells assessed as Rhodamine-123 accumulation measured after 40 mins by spectrofluorimetry.
Another experiment deals with MCF7. Description: Growth inhibition of human MCF7 upto 10 uM incubated for 48 hrs. It is filed as functional, cell-based. The settings on record: dose microM <=10, time 48.0 hrs. In a few lines:
(§2)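 Cells plated in DMEM and grown 48 h in 96-well optical-bottom plates before treatment. Compounds were added as 200X dilutions of DMSO stocks and tested up to 10 μM. After 48 h, wells were washed with PBS and monolayer confluence was scored by brightfield imaging. Untreated cells served as controls. Triplicate; mean ± SEM.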

A further experiment concerns NCI-H1299. Briefly: Growth inhibition of human p53 -/- H1299 cells upto 10 uM incubated for 48 hrs. Conditions: dose microM <=10, time 48.0 hrs.
A further experiment has as its system HCT-116. Briefly: Growth inhibition of human p53 -/- NCI-HCT-116 cells upto 10 uM incubated for 48 hrs. It is filed as functional, cell-based. The settings on record: dose microM <=10, time 48.0 hrs. In a few lines: as §2

Consider `O=C(NCc1ccc(F)cc1)c1ccc(/C=C2\C(=O)N(CN3CCN(Cc4cccc(Cl)c4)CC3)c3ccc(Cl)cc32)cc1`, for which the inhibition result in the experiment listed under Homo sapiens [1], in the experiment listed under Homo sapiens [2] and in the experiment listed under Homo sapiens [3] was “Active” throughout.

Take `COc1cc2c(cc1OC)CN(CCc1ccc(NC(=O)c3cc(OC)c(OC)cc3NC(=O)c3cnc4ccccc4c3)cc1)CC2`: the inhibition result with MCF7, with NCI-H1299 and in the experiment with HCT-116 was “inactive” in each case.

As to `CC(C)[C@@H](CS(=O)(=O)C(C)C)N1C(=O)[C@@](C)(CC(=O)O)C[C@H](c2cccc(Cl)c2)[C@H]1c1ccc(Cl)cc1`, the inhibition entry in the experiment listed under Homo sapiens [1] and in the experiment listed under Homo sapiens [2] was “inactive” in each case. Further, the inhibition result in the experiment with NCI-H1299, in the experiment listed under Homo sapiens [3] and in the experiment with HCT-116 was “Active” throughout.

Regarding `COc1ccc(C2=N[C@@H](c3ccc(Cl)cc3)[C@@H](c3ccc(Cl)cc3)N2C(=O)N2CCNC(=O)C2)c(OC(C)C)c1`, the inhibition result in the experiment listed under Homo sapiens [3] is “Active”.

Turning to `N[C@H](C(=O)OCCCOC1(c2ccc(Cl)cc2)c2ccccc2C(=O)N1Cc1ccc(Cl)cc1)c1ccccc1` (stereo not given in full), the inhibition entry in the experiment filed under Homo sapiens [1], in the experiment filed under Homo sapiens [2] and in the experiment filed under Homo sapiens [3] was “Active” throughout.
